Results as given in ChEMBL document CHEMBL3758148, “4-Phenylpyridin-2-one Derivatives: A Novel Class of Positive Allosteric Modulator of the M1 Muscarinic Acetylcholine Receptor” (J Med Chem, 2016).
Calls of active or inactive are those of the source. No cut-off for these calls is given here.

Assays:
[1] = target: T1, Muscarinic acetylcholine receptor M1 (Homo sapiens) (UniProt P11229); test: Positive allosteric modulation of human muscarinic M1 receptor expressed in CHO Flp-In cells assessed as functional cooperativity with acetylcholine measured as IP1 accumulation upto 30 uM after 1 hr by HTRF method; type: cell-based
T1 sequence (whole entry): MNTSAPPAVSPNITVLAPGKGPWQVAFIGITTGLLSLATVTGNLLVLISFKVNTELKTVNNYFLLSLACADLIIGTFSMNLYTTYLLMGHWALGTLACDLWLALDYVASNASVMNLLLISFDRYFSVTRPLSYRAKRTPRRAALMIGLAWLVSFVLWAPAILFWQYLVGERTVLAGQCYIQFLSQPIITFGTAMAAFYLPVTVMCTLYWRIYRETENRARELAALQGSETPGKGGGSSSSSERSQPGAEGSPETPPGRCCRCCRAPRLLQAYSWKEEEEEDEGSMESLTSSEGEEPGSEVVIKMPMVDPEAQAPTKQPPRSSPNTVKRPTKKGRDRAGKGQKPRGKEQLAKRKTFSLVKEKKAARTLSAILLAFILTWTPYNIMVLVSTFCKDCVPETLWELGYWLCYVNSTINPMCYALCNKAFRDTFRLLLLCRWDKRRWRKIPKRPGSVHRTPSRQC
Summary of the method: (§1)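 Suspended Flp-In CHO cells stably expressing hM1, stimulated at 10⁶ cells/ml in HEPES buffer with 50 mM LiCl, pH 7.4, using increasing ACh with or without increasing modulator, 1 h at 37 °C, 5% CO2. IP1 read by HTRF (665/590 nm ratio). Curves fitted globally to the operational model of allosterism, with KB fixed from binding. Mean ± SEM, ≥3 experiments in duplicate.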

[2] = target: T1, Muscarinic acetylcholine receptor M1 (Homo sapiens); test: Displacement of [3H]NMS from human muscarinic M1 receptor expressed in CHO Flp-In cells after 1 hr by microbeta liquid scintillation counting-based radioligand binding assay; type: cell-based
Summary of the method: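 Intact adherent Flp-In CHO cells expressing hM1 (10⁴ cells/well), incubated with 0.2 nM [3H]NMS, varying ACh and modulator in HEPES-buffered saline pH 7.4 for 1 h at 37 °C. Washed with ice-cold 0.9% NaCl, then scintillation counted. Fitted to an allosteric ternary complex model with [3H]NMS KA 0.2 nM. Mean ± SEM, ≥3 experiments in duplicate.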

[3] = target: T2, Muscarinic acetylcholine receptor M5 (Homo sapiens) (UniProt P08912); test: Displacement of [3H]NMS from human muscarinic M5 receptor expressed in CHO Flp-In cells up to 10 uM after 1 hr by microbeta liquid scintillation counting-based radioligand binding assay; type: cell-based
T2 sequence (whole entry): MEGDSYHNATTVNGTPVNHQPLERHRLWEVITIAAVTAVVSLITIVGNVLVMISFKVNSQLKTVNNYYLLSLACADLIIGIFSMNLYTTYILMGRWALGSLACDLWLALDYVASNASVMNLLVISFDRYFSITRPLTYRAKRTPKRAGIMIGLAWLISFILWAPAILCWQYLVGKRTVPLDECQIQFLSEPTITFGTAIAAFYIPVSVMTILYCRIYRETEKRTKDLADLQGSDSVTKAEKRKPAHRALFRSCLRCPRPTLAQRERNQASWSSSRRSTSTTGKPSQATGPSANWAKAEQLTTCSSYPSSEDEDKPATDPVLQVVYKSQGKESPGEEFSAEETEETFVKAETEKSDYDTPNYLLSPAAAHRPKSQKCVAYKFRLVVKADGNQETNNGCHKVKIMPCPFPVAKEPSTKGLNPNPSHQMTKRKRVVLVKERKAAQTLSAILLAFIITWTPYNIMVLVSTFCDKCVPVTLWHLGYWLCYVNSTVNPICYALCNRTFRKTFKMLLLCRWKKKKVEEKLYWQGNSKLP
Summary of the method: (§2)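 Whole Flp-In CHO cells expressing hM2, hM3, hM4 or hM5 were incubated with [3H]NMS, ACh and modulator up to 10 μM in HEPES-buffered saline pH 7.4, 1 h at 37 °C. Bound radioactivity was counted by scintillation after two ice-cold saline washes.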

[4] = target: T1, Muscarinic acetylcholine receptor M1 (Homo sapiens); test: Allosteric agonist activity at human muscarinic M1 receptor expressed in CHO Flp-In cells assessed as intrinsic activity measured as IP1 accumulation after 1 hr by HTRF method; type: functional, cell-based; summary of the method: as §1
[5] = target: T1, Muscarinic acetylcholine receptor M1 (Homo sapiens); test: Positive allosteric modulation of human muscarinic M1 receptor expressed in CHO Flp-In cells assessed as functional cooperativity with acetylcholine measured as IP1 accumulation after 1 hr by HTRF method; type: cell-based; summary of the method: as §1
[6] = target: Muscarinic acetylcholine receptor M3 (Homo sapiens) (UniProt P20309); test: Displacement of [3H]NMS from human muscarinic M3 receptor expressed in CHO Flp-In cells up to 10 uM after 1 hr by microbeta liquid scintillation counting-based radioligand binding assay; type: cell-based; summary of the method: as §2
[7] = target: T3, Muscarinic acetylcholine receptor M4 (Homo sapiens) (UniProt P08173); test: Displacement of [3H]NMS from human muscarinic M4 receptor expressed in CHO Flp-In cells up to 10 uM after 1 hr by microbeta liquid scintillation counting-based radioligand binding assay; type: cell-based; summary of the method: as §2
T3 sequence (whole entry): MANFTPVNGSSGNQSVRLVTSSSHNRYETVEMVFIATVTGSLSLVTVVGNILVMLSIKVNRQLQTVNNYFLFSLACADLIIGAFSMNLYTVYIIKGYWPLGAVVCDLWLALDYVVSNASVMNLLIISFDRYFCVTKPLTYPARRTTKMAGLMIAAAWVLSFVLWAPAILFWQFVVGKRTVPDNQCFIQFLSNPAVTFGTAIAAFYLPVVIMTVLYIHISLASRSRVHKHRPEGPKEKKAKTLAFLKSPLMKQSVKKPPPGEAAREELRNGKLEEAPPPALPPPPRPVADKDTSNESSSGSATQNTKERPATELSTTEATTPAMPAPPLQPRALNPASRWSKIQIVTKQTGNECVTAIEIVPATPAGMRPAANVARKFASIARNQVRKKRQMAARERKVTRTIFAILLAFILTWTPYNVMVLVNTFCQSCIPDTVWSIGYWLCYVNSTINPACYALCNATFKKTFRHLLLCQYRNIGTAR

[8] = target: T4, Muscarinic acetylcholine receptor M2 (Homo sapiens) (UniProt P08172); test: Displacement of [3H]NMS from human muscarinic M2 receptor expressed in CHO Flp-In cells up to 10 uM after 1 hr by microbeta liquid scintillation counting-based radioligand binding assay; type: cell-based; summary of the method: as §2
T4 sequence (whole entry): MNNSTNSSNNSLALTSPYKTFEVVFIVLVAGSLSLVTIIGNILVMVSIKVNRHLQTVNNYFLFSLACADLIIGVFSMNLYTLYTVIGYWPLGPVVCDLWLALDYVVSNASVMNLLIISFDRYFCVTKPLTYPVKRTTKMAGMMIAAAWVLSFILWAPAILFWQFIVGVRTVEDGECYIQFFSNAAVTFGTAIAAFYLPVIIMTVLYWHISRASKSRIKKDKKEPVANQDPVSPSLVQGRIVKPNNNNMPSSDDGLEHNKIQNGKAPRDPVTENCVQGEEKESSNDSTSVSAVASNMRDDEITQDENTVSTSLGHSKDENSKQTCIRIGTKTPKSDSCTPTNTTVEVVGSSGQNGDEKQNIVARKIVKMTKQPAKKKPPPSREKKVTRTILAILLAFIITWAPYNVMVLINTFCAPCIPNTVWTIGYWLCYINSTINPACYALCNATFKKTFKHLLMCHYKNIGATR

Sequence of Muscarinic acetylcholine receptor M3 (Homo sapiens) (P20309 whole entry, looked up): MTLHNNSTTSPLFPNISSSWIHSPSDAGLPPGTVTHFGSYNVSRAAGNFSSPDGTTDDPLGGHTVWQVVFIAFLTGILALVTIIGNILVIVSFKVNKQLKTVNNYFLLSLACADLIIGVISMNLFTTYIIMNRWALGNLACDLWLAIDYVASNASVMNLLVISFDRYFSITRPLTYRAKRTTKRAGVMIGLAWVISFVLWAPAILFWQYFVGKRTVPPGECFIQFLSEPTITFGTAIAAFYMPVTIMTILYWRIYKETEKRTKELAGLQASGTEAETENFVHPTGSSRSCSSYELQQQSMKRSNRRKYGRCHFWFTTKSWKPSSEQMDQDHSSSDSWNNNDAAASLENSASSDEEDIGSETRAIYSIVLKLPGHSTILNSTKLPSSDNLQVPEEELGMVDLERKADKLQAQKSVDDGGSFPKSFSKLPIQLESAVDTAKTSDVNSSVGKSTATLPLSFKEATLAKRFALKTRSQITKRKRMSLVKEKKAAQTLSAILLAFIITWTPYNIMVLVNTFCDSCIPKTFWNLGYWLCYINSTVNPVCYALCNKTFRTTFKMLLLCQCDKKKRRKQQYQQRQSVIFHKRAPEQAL

Activity [1]	Kb [2] [µM]	pKb [2]	Activity [3]	Intrinsic activity [4]	log(IA) [4]	log(activity) [5]	Activity [6]	Activity [7]	Activity [8]	Compound
inactive	33	4.48	–	–	–	–	–	–	–	O=c1cc(-c2ccccc2OCc2ccccc2C(F)(F)F)ccn1[C@H]1CCCC[C@@H]1O (racemic)
inactive	79	4.1	–	–	–	–	–	–	–	O=c1cc(-c2ccccc2O)ccn1[C@H]1CCCC[C@@H]1O (racemic)
inactive	42	4.38	–	–	–	–	–	–	–	N#Cc1ccccc1COc1ccccc1-c1ccn([C@H]2CCCC[C@@H]2O)c(=O)c1 (racemic)
inactive	19	4.71	–	–	–	–	–	–	–	O=c1cc(-c2ccccc2OCc2ccc(Oc3ccccc3)cc2)ccn1[C@H]1CCCC[C@@H]1O (racemic)
inactive	30	4.52	–	–	–	–	–	–	–	O=c1cc(-c2ccccc2OCc2ccc(-c3cnn(CC4CCCCC4)c3)cc2)ccn1[C@H]1CCCC[C@@H]1O (racemic)
–	–	–	inactive	0.22	-0.6	1.84	inactive	inactive	inactive	COc1ccc(Cn2cc(C(=O)O)c(=O)c3ccccc32)cc1
inactive	–	3.86	–	–	–	–	–	–	–	Nc1ccccc1-c1ccn([C@H]2CCCC[C@@H]2O)c(=O)c1 (racemic)
inactive	21	4.68	–	–	–	–	–	–	–	O=c1cc(-c2ccccc2OCc2ccc(-c3cnn(Cc4ccccc4)c3)cc2)ccn1[C@H]1CCCC[C@@H]1O (racemic)
inactive	45	4.35	–	–	–	–	–	–	–	O=c1cc(-c2ccccc2NCc2ccc(Br)cc2)ccn1[C@H]1CCCC[C@@H]1O (racemic)
inactive	9.3	5.03	–	–	–	–	–	–	–	O=c1cc(-c2ccccc2NCc2ccc(-c3ccncc3)cc2)ccn1[C@H]1CCCC[C@@H]1O (racemic)
inactive	30	4.53	–	–	–	–	–	–	–	COc1ccccc1COc1ccccc1-c1ccn([C@H]2CCCC[C@@H]2O)c(=O)c1 (racemic)
–	7	5.13	–	–	-3	0.58	–	–	–	O=c1cc(-c2ccccc2OCc2ccc(-c3cnn(CC4CC4)c3)cc2)ccn1[C@H]1CCCC[C@@H]1O (racemic)
inactive	58	4.24	–	–	–	–	–	–	–	O=c1cc(-c2ccccc2OCc2ccc(Br)cc2)ccn1[C@H]1CCCC[C@@H]1O (racemic)
–	28	4.56	–	1.1	0.04	0.68	–	–	–	O=c1cc(-c2ccccc2OCc2ccc(-c3cn[nH]c3)cc2)ccn1[C@H]1CCCC[C@@H]1O (racemic)
–	66	4.18	–	0.44	-0.36	1.44	–	–	–	Cn1cc(-c2ccc(CNc3ccccc3-c3ccn([C@H]4CCCC[C@@H]4O)c(=O)c3)cc2)cn1 (racemic)
–	43	4.37	inactive	0.21	-0.68	2.3	inactive	inactive	inactive	Cn1cc(-c2ccc(COc3ccccc3-c3ccn([C@H]4CCCC[C@@H]4O)c(=O)c3)cc2)cn1 (racemic)
–	27	4.57	–	0.47	-0.33	1.93	–	–	–	CC(C)n1cc(-c2ccc(COc3ccccc3-c3ccn([C@H]4CCCC[C@@H]4O)c(=O)c3)cc2)cn1 (racemic)
–	52	4.28	–	0.08	-1.1	0.8	–	–	–	COc1ccc(COc2ccccc2-c2ccn([C@H]3CCCC[C@@H]3O)c(=O)c2)cc1 (racemic)
–	91	4.04	–	0.2	-0.69	1.08	–	–	–	O=C(O)c1cccc(COc2ccccc2-c2ccn([C@H]3CCCC[C@@H]3O)c(=O)c2)c1 (racemic)
inactive	18	4.75	–	–	–	–	–	–	–	O=c1cc(-c2ccccc2OCc2ccc(Br)cc2F)ccn1[C@H]1CCCC[C@@H]1O (racemic)
inactive	69	4.16	–	–	–	–	–	–	–	O=c1cc(-c2ccccc2NCc2ccc(-c3ccccc3)cc2)ccn1[C@H]1CCCC[C@@H]1O (racemic)
–	2	5.67	–	0.51	-0.29	0.63	–	–	–	O=c1cc(-c2ccccc2OCc2ccc(-c3cnn(C4CCCCC4)c3)cc2)ccn1[C@H]1CCCC[C@@H]1O (racemic)
